Experiments:
Format in all cases: functional
MDA-MB-231 = assay: Cytotoxicity against human MDA-MB-231 cells by SRB method
Procedure, shortened: (§1)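 Human tumour lines (breast MDA-MB-231, lung A-549, colon HT-29) seeded in 96-well plates and left 24 h, then given vehicle or compound at 10 to 0.0026 µg/mL (10 dilutions) for 72 h. Read-out by SRB: PBS washes, 1% glutaraldehyde fix 15 min, 0.4% SRB in 1% acetic acid 30 min RT, dye extracted into 10 mM Tris base, A490. A time-zero plate was read before treatment.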

HT-29 = assay: Cytotoxicity against human HT29 cells by SRB method; conditions: for CC50: read-out: LC50 (the source's name); procedure, shortened: as §1
A549 = assay: Cytotoxicity against human A549 cells by SRB method; procedure, shortened: as §1
[1] = read-out: LC50 (the source's name)

| Structure (SMILES) | GI50 (MDA-MB-231) | GI50 (HT-29) | TGI (HT-29) | CC50 (HT-29) | GI50 (A549) | TGI (A549) | TGI (MDA-MB-231) | CC50 (MDA-MB-231; [1]) | CC50 (A549; [1]) |
| --- | --- | --- | --- | --- | --- | --- | --- | --- | --- |
| COc1c(C)c(O)c2c(c1O)[C@@H]1C3=Cc4c(OC(C)=O)c(C)c5c(c4[C@H](COCc4ccccc4)N3[C@@H](C#N)[C@H](C2=O)N1C)OCO5 | 5.63 µM | 4.06 µM | 6.72 µM | 14.5 µM | 6.57 µM | – | – | – | – |
| C/C=C(/C)C(=O)OC[C@H]1C2=C(C=C3[C@H]4c5c(O)c(OC)c(C)c(O)c5C(=O)[C@@H](C(=O)N31)N4C)C(=O)C(C)=C(OC)C2=O [CRIBROSTATIN 5] | 4.49 µM | 6.74 µM | 7.43 µM | – | 7.09 µM | 11.6 µM | – | – | – |
| COc1c(C)cc2c(c1OCc1ccccc1)[C@@H]1C3=Cc4c(OC(C)=O)c(C)c(OC)c(OC)c4[C@H](COCc4ccccc4)N3[C@@H](C#N)[C@H](C2)N1C | 0.26 µM | 0.2 µM | 0.26 µM | 0.36 µM | 0.24 µM | 0.3 µM | 0.35 µM | 0.48 µM | 0.41 µM |
| C/C=C(/C)C(=O)OC[C@H]1c2c(c(OC(C)=O)c(C)c3c2OCO3)C=C2[C@H]3c4c(O)c(OC)c(C)c(O)c4C(=O)[C@@H](C(=O)N21)N3C | 14 µM | 11.1 µM | – | – | 7.73 µM | – | – | – | – |

From ChEMBL document CHEMBL1144821, “Synthesis and cytotoxic evaluation of some cribrostatin-ecteinascidin analogues” (2008)
